Results as given in the RNAGym collection of RNA variant scans (doi:10.1038/nmeth.2970).

B1: NELF-E aptamer (parent)
chain: CCCAACGACUGCCGAGCGAGAUUACGCUUGAGCGCCCCACUGAGGAUGCCCACGGGCGAUUGGGGCACGG

Variants of: B1
Experiment: HiTS-RAP
Conditions: with NELF-E (Drosophila)
Procedure, shortened: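 Aptamer DNA templates bearing a T7 promoter and a ter site were sequenced on an Illumina GAIIx flowcell. T7 RNA polymerase then transcribed them in situ, and GST-Tus halted transcription over 30 minutes at 37°C. After a 30-minute room-temperature equilibration with NELF-E-mOrange at 0.064 to 1000 nM in HEPES binding buffer, clusters were imaged, using only the first binding curve. Intensities normalised to sequencing intensity were averaged per sequence and fitted with weighted Hill fits to give Kd, retaining only fits whose variance stayed under 1,000,000.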

A21U A24G and U22G U29A are within 1.5-fold of each other in Kd: 5 nM for the first, 5.82 nM for the second.

U22G U29C and U22G U29G are within 1.5-fold of each other in Kd: 5.92 nM for the first, 5.4 nM for the second.

First: U22G C40U
Second: U22G C40G
The Kd of the first is 13-fold higher: 82.8 nM for the first, 6.42 nM for the second.

Compared with U22G G63A, U22G G63C is 2.7-fold higher in Kd: 14.9 nM for the first, 39.6 nM for the second. The first binds more tightly here.

Compared with U22G G63U, U22G A67U is 1.9-fold lower in Kd: 14 nM for the first, 7.3 nM for the second. The second binds more tightly here.

U22G A67G and U22G C25U are within 1.5-fold of each other in Kd: 5.48 nM for the first, 6.29 nM for the second.

U22G C25G and G20U A21G are within 1.5-fold of each other in Kd: 5.5 nM for the first, 5.12 nM for the second.

U22G U23C and U22G U23G are within 1.5-fold of each other in Kd: 4.62 nM for the first, 6.17 nM for the second.

Compared with U22G U23A, U22C C57U is 2.1-fold lower in Kd: 6.19 nM for the first, 2.92 nM for the second.

First: U22G C27U
Second: U22G C27G
The Kd of the first is 1.9-fold lower: 4.34 nM for the first, 8.09 nM for the second. The first binds more tightly here.

U22G C36U and U22G C36A are within 1.5-fold of each other in Kd: 6.89 nM for the first, 10.1 nM for the second.

U22G C36G and U23A U29G are within 1.5-fold of each other in Kd: 7.35 nM for the first, 5.75 nM for the second.

G20U U23G and G20U C57U are within 1.5-fold of each other in Kd: 6.37 nM for the first, 7.84 nM for the second.

U23C and U23A are within 1.5-fold of each other in Kd: 4.16 nM for the first, 5.15 nM for the second.

U23G and U22G G55C are within 1.5-fold of each other in Kd: 4.99 nM for the first, 7.26 nM for the second.

U22G G55A and U22G G55U are within 1.5-fold of each other in Kd: 8.23 nM for the first, 7.97 nM for the second.

U23G A46U and U23G A46G are within 1.5-fold of each other in Kd: 69.3 nM for the first, 59.5 nM for the second.

U22G U28G and U22G U28C are within 1.5-fold of each other in Kd: 6.89 nM for the first, 8.17 nM for the second.

U22G U28A and U22G U60G are within 1.5-fold of each other in Kd: 5.81 nM for the first, 7.18 nM for the second.

U22G U60A and U22G U60C are within 1.5-fold of each other in Kd: 9.43 nM for the first, 10.8 nM for the second.

U22G C50A and U22G C50U are within 1.5-fold of each other in Kd: 19.3 nM for the first, 12.9 nM for the second.

U22G C50G and G20U A31G are within 1.5-fold of each other in Kd: 7.97 nM for the first, 8.41 nM for the second.

U22G A31U and U22G A31G are within 1.5-fold of each other in Kd: 5.65 nM for the first, 6.63 nM for the second.

Compared with U23G A39G, U23G A39U is 2.9-fold higher in Kd: 8.65 nM for the first, 24.8 nM for the second.

G20A U29G and U22G G30A are within 1.5-fold of each other in Kd: 4.98 nM for the first, 5.32 nM for the second.

U22G G30U and U22G U61G are within 1.5-fold of each other in Kd: 6.56 nM for the first, 9.56 nM for the second.

Compared with U22G U61A, U23G A52G is 6.8-fold lower in Kd: 29.9 nM for the first, 4.37 nM for the second.

Going from G20U U41G to A21G A59U, the Kd rises from 6.33 nM to 73 nM (12-fold). The first binds more tightly here.

A21G U29G and U22G C66U are within 1.5-fold of each other in Kd: 5.79 nM for the first, 5.67 nM for the second.

First: U22G C66A
Second: G20U A46G
The Kd of the first is 11-fold lower: 4.13 nM for the first, 47.1 nM for the second. The first binds more tightly here.

First: G20U A24G
Second: U22G G32A
The Kd of the first is 1.6-fold higher: 6.87 nM for the first, 4.39 nM for the second.

U22G G32U and G20A U23G are within 1.5-fold of each other in Kd: 4.59 nM for the first, 5.94 nM for the second.

A21U U41G and A21G A24G are within 1.5-fold of each other in Kd: 5.38 nM for the first, 6.42 nM for the second.

A21G and A21C are within 1.5-fold of each other in Kd: 5.04 nM for the first, 5.33 nM for the second.

A21U and U23G A31G are within 1.5-fold of each other in Kd: 5.14 nM for the first, 6.72 nM for the second.

First: U23G A31U
Second: U23C U29G
The Kd of the first is 1.5-fold higher: 6.53 nM for the first, 4.34 nM for the second.

Compared with U22G A43U, U22G A43G is 2.5-fold lower in Kd: 56.4 nM for the first, 22.8 nM for the second.

Compared with U22G U47G, U22G U47A is 1.6-fold higher in Kd: 7.29 nM for the first, 11.3 nM for the second. The first binds more tightly here.

First: G20U U28C
Second: U22G G56U
The Kd of the first is 1.5-fold higher: 9.17 nM for the first, 5.99 nM for the second.

First: U22G G56A
Second: A21U U29G
The Kd of the first is 1.6-fold higher: 8.77 nM for the first, 5.33 nM for the second.

First: A21G U41G
Second: U22G A52U
The Kd of the first is 2.8-fold lower: 6.21 nM for the first, 17.5 nM for the second.

U22G A52C and U22G A52G are within 1.5-fold of each other in Kd: 6.52 nM for the first, 4.99 nM for the second.

U22G C51A and U22G C51U are within 1.5-fold of each other in Kd: 8.46 nM for the first, 7.12 nM for the second.

A21G U28C and U22G G64C are within 1.5-fold of each other in Kd: 6.03 nM for the first, 6.91 nM for the second.

U22G G64U and U22G G64A are within 1.5-fold of each other in Kd: 6.37 nM for the first, 8.7 nM for the second.

U22G G26U and U22G G26A are within 1.5-fold of each other in Kd: 4.84 nM for the first, 5.64 nM for the second.

First: G20U A59G
Second: A21G U22G
The Kd of the first is 3.5-fold higher: 19.9 nM for the first, 5.72 nM for the second.

U22G G44A and U22G G44U are within 1.5-fold of each other in Kd: 17.5 nM for the first, 17.2 nM for the second.

A21U C25G and U22G C33G are within 1.5-fold of each other in Kd: 6.57 nM for the first, 6.1 nM for the second.

First: U22G C33U
Second: U22C U47A
The Kd of the first is 1.9-fold lower: 5.57 nM for the first, 10.5 nM for the second.

U22G G34U and U22G G34A are within 1.5-fold of each other in Kd: 5.88 nM for the first, 8.31 nM for the second.

Compared with U22G G54A, U22G G54U is 1.7-fold lower in Kd: 12.1 nM for the first, 7.13 nM for the second.

U22G C53U and U22G C53A are within 1.5-fold of each other in Kd: 4.04 nM for the first, 4.91 nM for the second.

G20U G54A and U22G A39U are within 1.5-fold of each other in Kd: 20.1 nM for the first, 29.7 nM for the second.

U22G A39G and G20U A39G are within 1.5-fold of each other in Kd: 8.32 nM for the first, 10.9 nM for the second.

First: U22G U41G
Second: U22G U41A
The Kd of the first is 15-fold lower: 5.36 nM for the first, 81.8 nM for the second.

Going from U22G U41C to A21G U23G, the Kd falls from 74.5 nM to 6.71 nM (11-fold).

G20A U41G and A21U U23G are within 1.5-fold of each other in Kd: 5.24 nM for the first, 6.73 nM for the second.

U22A and U22C are within 1.5-fold of each other in Kd: 5.46 nM for the first, 4.53 nM for the second.

Compared with U22G, U22A A24G is 1.6-fold higher in Kd: 4.92 nM for the first, 7.66 nM for the second. The first binds more tightly here.

First: U22G G62U
Second: U22G G62A
The Kd of the first is 1.7-fold lower: 10.4 nM for the first, 18.2 nM for the second.

U22C U41G and U23C A24G are within 1.5-fold of each other in Kd: 5.5 nM for the first, 5.24 nM for the second.

First: A21G A46G
Second: U22G A59G
The Kd of the first is 2-fold lower: 39.1 nM for the first, 76.4 nM for the second. The first binds more tightly here.

First: U22G A59U
Second: U22G C38U
The Kd of the first is 12-fold higher: 97.1 nM for the first, 8.32 nM for the second.

U23A A24G and G20U U22G are within 1.5-fold of each other in Kd: 6.07 nM for the first, 6.52 nM for the second.

First: U22G C49U
Second: G20U G65U
The Kd of the first is 3.3-fold higher: 24.7 nM for the first, 7.46 nM for the second. The second binds more tightly here.

Compared with U22G G65U, U22G G65C is 2.2-fold higher in Kd: 6.22 nM for the first, 13.4 nM for the second. The first binds more tightly here.

U22G G65A and G20U U29G are within 1.5-fold of each other in Kd: 5.12 nM for the first, 6.19 nM for the second.

Compared with A21G G64A, G20C is 1.6-fold lower in Kd: 9.49 nM for the first, 5.82 nM for the second. The second binds more tightly here.

G20U and A21U A67G are within 1.5-fold of each other in Kd: 6.04 nM for the first, 5.54 nM for the second.

Compared with U22C U29G, G20U G64A is 1.8-fold higher in Kd: 5.29 nM for the first, 9.36 nM for the second. The first binds more tightly here.

First: U22G C37U
Second: U22G C37G
The Kd of the first is 1.8-fold higher: 12.7 nM for the first, 7.01 nM for the second.

Going from U22G C37A to U22A U23G, the Kd falls from 14.6 nM to 5.34 nM (2.7-fold). The second binds more tightly here.

A21U U22G and U22C A24G are within 1.5-fold of each other in Kd: 5.31 nM for the first, 6.97 nM for the second.

U22G G48A and U22G G48U are within 1.5-fold of each other in Kd: 9.21 nM for the first, 9.66 nM for the second.

First: U22C U23G
Second: U22G C35U
The Kd of the first is 2.3-fold lower: 5 nM for the first, 11.6 nM for the second. The first binds more tightly here.

U22G C35A and U22G C35G are within 1.5-fold of each other in Kd: 7.18 nM for the first, 6.38 nM for the second.

Compared with U22G G45U, U22G G45A is 9.8-fold higher in Kd: 7.63 nM for the first, 74.7 nM for the second. The first binds more tightly here.

U22G C57U and U23G A24U are within 1.5-fold of each other in Kd: 6.19 nM for the first, 6.08 nM for the second.

Going from U23G A24G to U23G A43U, the Kd rises from 5.97 nM to 85.7 nM (14-fold).

Going from U23G A43G to U22G A24G, the Kd falls from 25.1 nM to 5.62 nM (4.5-fold). The second binds more tightly here.

Compared with U22G A24U, U22G A46U is 4.4-fold higher in Kd: 7.45 nM for the first, 33 nM for the second.

First: U22G A46G
Second: U22G G58U
The Kd of the first is 3.4-fold higher: 35.8 nM for the first, 10.5 nM for the second.

In the case of U22G G42A, the Kd is reported as 49.8 nM.
